Structures are written as SMILES. pIC50: −log10 of the molar value.

Data set [1] addresses T1, Adenosine deaminase (Bos taurus) (UniProt P56658).
T1 sequence (whole entry): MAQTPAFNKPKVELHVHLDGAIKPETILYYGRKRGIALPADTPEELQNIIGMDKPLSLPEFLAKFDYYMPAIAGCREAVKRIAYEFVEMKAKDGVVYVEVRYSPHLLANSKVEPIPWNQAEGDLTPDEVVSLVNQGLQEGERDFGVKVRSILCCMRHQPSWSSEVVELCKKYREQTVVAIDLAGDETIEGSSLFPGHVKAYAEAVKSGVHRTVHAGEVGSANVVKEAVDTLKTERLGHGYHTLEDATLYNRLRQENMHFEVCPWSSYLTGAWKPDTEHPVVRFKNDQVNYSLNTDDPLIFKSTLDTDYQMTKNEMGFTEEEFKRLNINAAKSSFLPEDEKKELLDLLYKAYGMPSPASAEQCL
Description: Relative Adenosine deaminase hydrolysis rate was determined in vitro by appearance of the F-ddI […] on isolated enzyme. An outline of the steps:
(§1)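 Calf intestinal mucosa ADA, 0.05–1.0 unit, incubated with 50 µM substrate in pH 7.4, 0.01 M phosphate buffer at 37 °C. Timed aliquots quenched with water plus dCF and heated 1 min at 95 °C. Substrate loss and F-ddI formation followed by HPLC and fitted as exponential decay or association. Rate per unit ADA normalized to F-ddA.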

A short description of data set [2]: Partition coefficient (logP). Format: physicochemical. Particulars: octanol/water. The gist of the method: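 Octanol/pH 7.0 buffer partition coefficient measured by microscale shake-flask, with HPLC quantification of both phases. Run in triplicate; mean ± SD of three determinations.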
For data set [3], the target named is T1, Adenosine deaminase (Bos taurus). Description: Relative Adenosine deaminase hydrolysis rate was determined in vitro by disappearance of the substrate […] on isolated enzyme. The gist of the method: as §1
Data set [4] deals with PBMC. Description: % protection was determined as the percent reduction in HIV p24 Gag protein production using PHA/PBM system at 10 uM concentration. Format: functional, Homo sapiens. The gist of the method: (§2)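 PBMs from an HIV-seronegative donor, PHA-stimulated 3 days before drug addition, preincubated 2 h with compound, then infected with 250 TCID50 HIV-1 ERS104pre. Cultured at 37 °C in complete medium (15% FCS) with rIL-2. Day-8 supernatant p24 Gag measured by RIA; % protection is the reduction versus infected untreated controls. Quadruplicate.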

The test system of data set [5] is PBMC. The data set is described as follows: Anti-HIV activity measured as the ability to inhibit HIV -1 p24 Gag protein production, using PHA/PBM system. Format: functional, cell-based. Particulars: Homo sapiens. The gist of the method:
as §2

Data set [6] has as its system PBMC. Description: % protection was determined as the percent reduction in HIV p24 Gag protein production using PHA/PBM system at 80 uM concentration. It counts as functional, Homo sapiens. The gist of the method:
as §2

The test system of data set [7] is PBMC. Description: % protection was determined as the percent reduction in HIV p24 Gag protein production using PHA/PBM system at 40 uM concentration. Format: functional, Homo sapiens. The gist of the method:
as §2

The nature of data set [8]: Half life period was determined, at pH 1.0. Format: ADME. The gist of the method:
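Nucleoside (1.0 mM aqueous stock, diluted 1:20) incubated in pH 1.0 HCl/KCl buffer at 37 °C. Timed aliquots diluted into pH 7.4 phosphate buffer and quantified by isocratic C18 HPLC (15% CH3CN in pH 7.0, 0.01 M phosphate). Data fitted to first-order exponential decay or association.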

For data set [9], the system named is PBMC. Description: % protection was determined as the percent reduction in HIV p24 Gag protein production using PHA/PBM system at 20 uM concentration. Format: functional, Homo sapiens. The gist of the method: as §2
In data set [10] the test system is PBMC. The data set is described as follows: % protection was determined as the percent reduction in HIV p24 Gag protein production using PHA/PBM system at 5 uM concentration. Format: functional, Homo sapiens. An outline of the steps:
as §2

Data set [11] can be described thus: Half-life time was determined. Format: ADME.
The subject of data set [12] is PBMC. Description: % protection was determined as the percent reduction in HIV p24 Gag protein production sing PHA/PBM system at 80 uM concentration. Format: functional, Homo sapiens. The gist of the method: as §2

One may read the logP as a log measure of how a compound divides between an organic and an aqueous phase. Low values mean a more hydrophilic compound, high ones a more lipophilic compound. By pIC50 is commonly meant the negative decadic logarithm of the IC50, by convention in mol/L. A word on the half-life: it is the time needed for the level to fall by half in the phase considered. A higher half-life goes with slow decline. Turning to `OCC1CC(F)C(n2cnc3c(F)ncnc32)O1` (stereo unspecified), the Activity was found to be 233 in [1] and 202 in [3]. The compound further came in with a logP in data set [2] of 0.056. For the same compound, the Protection in the data set with PBMC [4] is listed as 83%; in the data set on PBMC [6], 99%; in the data set with PBMC [7], 99%; in the data set with PBMC [9], 97%; in the data set on PBMC [10], 58%. The same compound showed a pIC50 in the data set with PBMC [5] above 5.30. The compound also gave a half-life in data set [8] of 0.54 h.
For `OCC1CC(F)C(n2cnc3c(Cl)ncnc32)O1` (stereo unspecified), the values for the Activity in data set [1] and in [3] were 1.6 and 2, respectively. Besides, the Protection in the data set on PBMC [4] was found to be 70%; in the data set with PBMC [7] it was 97%; in the data set on PBMC [9], 92%; in the data set with PBMC [10], 40%; with PBMC [12], 98%. Besides, the half-life in [11] was 91.7 h. This compound also showed a negative-log IC50 (pIC50) in the data set on PBMC [5] of 5.23.
Take `OCC1CC(F)C(n2cnc3c(Br)ncnc32)O1` (stereo unspecified): the results for the Activity in data set [1] and in data set [3] were 1.5 and 1.7, respectively. In [2], this compound returned a logP of 0.443. In addition, the Protection was 71% in the data set on PBMC [4]; 99% with PBMC [6]; 97% in the data set with PBMC [7]; 90% with PBMC [9]; 31% with PBMC [10]. The same compound showed a half-life in [11] of 48.5 h. Further, the pIC50 with PBMC [5] was 5.19.
For the compound `CCOc1ncnc2c1ncn2C1OC(CO)CC1F` (stereo unspecified), the logP in [2] was found to be 0.803. In addition, the Activity in [3] turned out to be 0.008. Further, the Protection in the data set with PBMC [4] stood at 39%; in the data set on PBMC [6], 93%; in the data set with PBMC [7], 79%; in the data set on PBMC [9], 58%; in the data set with PBMC [10], 32%. In addition, the half-life in data set [11] is 29.2 h. This compound had a pIC50 in the data set on PBMC [5] of 4.85.
Consider `O=c1[nH]cnc2c1ncn2[C@H]1CC[C@@H](CO)O1` [DIDANOSINE], for which the Protection is 96% in the data set with PBMC [4]; 98% in the data set with PBMC [6]; 98% in the data set on PBMC [7]; 98% with PBMC [9]; 97% in the data set on PBMC [10]. Further, the negative-log IC50 (pIC50) in the data set on PBMC [5] was above 5.30.
As to `OCC1CC(F)C(n2cnc3c(O)ncnc32)O1` (stereo unspecified), the Protection with PBMC [4] stood at 61%; in the data set with PBMC [6], 98%; with PBMC [7] it was 97%; in the data set with PBMC [9] it was 89%; in the data set with PBMC [10], 54%. In addition, the pIC50 with PBMC [5] is above 5.30.
Turning to `COc1ncnc2c1ncn2C1OC(CO)CC1F` (stereo unspecified), the Activity in [1] worked out at 0.64; in data set [3], 0.63. Moreover, in data set [2], the log partition coefficient (logP) came out at 0.245. For the same compound, the Protection in the data set on PBMC [4] was found to be 35%; in the data set on PBMC [6], 92%; with PBMC [7] it was 75%; in the data set on PBMC [9], 49%; in the data set on PBMC [10], 18%. Moreover, in data set [11], the half-life is 29.6 h. Moreover, the pIC50 in the data set on PBMC [5] is 4.70.
On to `OCC1CC(F)C(n2cnc3c(I)ncnc32)O1` (stereo unspecified), for which the Activity amounted to 0.21 in [1] and 0.28 in data set [3]. Further, the logP in data set [2] was found to be 0.627. The Protection in the data set on PBMC [4] is on record as 45%; with PBMC [6] it was 96%; in the data set with PBMC [7], 96%; in the data set on PBMC [9], 81%; in the data set with PBMC [10], 27%. Further, in data set [11], the half-life was 20.9 h. In the data set with PBMC [5], this compound had a pIC50 of 4.98.
Compound `Cc1cn([C@H]2C[C@H](N=[N+]=[N-])[C@@H](CO)O2)c(=O)[nH]c1=O` [ZIDOVUDINE] yielded a logP in [2] of 0.052.

The record behind these values is ChEMBL document CHEMBL1128286, “Lipophilic, acid-stable, adenosine deaminase-activated anti-HIV prodrugs for central nervous system delivery. 2. 6-Halo and 6-alkoxy prodrugs of 2'-beta-fluoro-2',3'-dideoxyinosine” (J Med Chem, 1995).
